PMC12345971 (Computational and Structural Biotechnology Journal, 2025)
Where two headings read alike, the source gives them in different places.

Experiments:
[1] = test system: MOLT-3 lymphoblastic leukemia cell line; assay: Cytotoxic assay; assay type: cell-based, human; settings: for IC50: Homo sapiens
Method in brief: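 MOLT-3 leukemia cells (passage 15–25) grown in RPMI-1640 with 2 mM L-glutamine, penicillin-streptomycin, sodium pyruvate, glucose, 10 % FBS. Seeding was at 5 × 10³ – 2 × 10⁴ cells/well, 24 h at 37C, 5 % CO₂. Serial dilutions of test compound in DMSO then given for 48 h. XTT read-out at 550 nm. Normal-cell comparator: MRC-5 in DMEM, MTT read-out. IC50 is the concentration for 50 % growth inhibition.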

[2] = test system: 4 cancer cell lines (HepG2, HuCCA-1, A549, MOLT-3); assay: Cytotoxic assay, range over the four cancer cell lines; assay type: cell-based; settings: Homo sapiens, read-out: IC50, range over the tested cancer cell lines
Method in brief: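 Human HepG2 (DMEM), HuCCA-1 and A549 (Ham's F12), and MOLT-3 (RPMI-1640) were all in 10 % FBS. MRC-5 normal fibroblasts were in DMEM. Seeding was at 5 × 10³ – 2 × 10⁴ cells/well for 24 h at 37C. Serial dilutions of test compound (DMSO solvent) were given for 48 h. Adherent lines were read by MTT and MOLT-3 by XTT, absorbance 550 nm. IC50 is the concentration for 50 % growth inhibition.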

[3] = Cytotoxicity against normal cell line; assay type: cell-based; settings: human, MRC-5 normal fetal lung fibroblast cells
[4] = test system: A549 lung carcinoma cell line; assay: Cytotoxic assay; assay type: cell-based, human
Method in brief: (§1)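 A549 (passage 20–26) and HuCCA-1 (passage 115–121) kept in Ham's F12 with 2 mM L-glutamine, 100 U/mL penicillin-streptomycin, 10 % FBS; MRC-5 fibroblasts (passage 19–23) in DMEM, 10 % FBS. Cells seeded at 5 × 10³ – 2 × 10⁴/well in RPMI-1640 + 10 % FBS, 24 h at 37C, 5 % CO₂. DMSO-dissolved test compound added as serial dilutions, 48 h. MTT, absorbance 550 nm; IC50 = 50 % growth inhibition.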

[5] = test system: HepG2 hepatocellular carcinoma cell line; assay: Cytotoxic assay; assay type: cell-based, human
[6] = test system: HuCCA-1 cholangiocarcinoma cancer cell line; assay: Cytotoxic assay; assay type: cell-based, human; settings: IC50 for normal cell (MRC-5) / IC50 for cancer cell
Method in brief: as §1

[7] = IC50 for normal cell (MRC-5) / IC50 for cancer cell

Structure (SMILES)	IC50 ([1]; MOLT-3, read-out: Experimental pIC50 MOLT-3 (converted))	IC50 [2]	IC50 at 48 h [3]	IC50 ([4]; Homo sapiens, A549, 48 h, read-out: IC50 A549)	Selectivity index (SI) A549 [4, 7]	IC50 ([5]; Homo sapiens, HepG2, 48 h, read-out: IC50 HepG2, MTT, 48 h)	Selectivity index (SI) HepG2 [5, 7]	Selectivity index (SI) HuCCA-1 [6]	IC50 ([1]; MOLT-3, 48 h, read-out: IC50 MOLT-3)	Selectivity index (SI) MOLT-3 [1, 7]
CC1=CC(=O)c2c(O)cccc2C1=O [Compound 10, plumbagin]	1380 nM	1380 to 13600 nM								
COc1cccc2c1C(=O)c1c(O)c3c(c(O)c1C2=O)C[C@@](O)(C(=O)CO)C[C@@H]3O[C@H]1C[C@H](N)[C@H](O)[C@H](C)O1 [Doxorubicin, doxorubicin]			930 nM	310 nM	3.02	460 nM	2.02	1.08		
COc1cc([C@@H]2c3cc4c(cc3[C@@H](O[C@@H]3O[C@@H]5CO[C@@H](C)O[C@H]5[C@H](O)[C@H]3O)[C@H]3COC(=O)[C@H]23)OCO4)cc(OC)c1O [Etoposide, etoposide]			13400 nM						60 nM	218.85
